Source: ChEMBL document CHEMBL2401723, “Optimization of the electrophile of chloronitrobenzamide leads active against Trypanosoma brucei” (Bioorg Med Chem Lett, 2013)
In brackets after ≈: the same amount, converted by molar mass.

Key:
[1] = tested on: Trypanosoma brucei brucei; test: Antitrypanosomal activity against Trypanosoma brucei brucei assessed as parasite growth inhibition after 48 hrs by Cell-Titer Glo assay; format: functional, organism-based
BJ = test: Cytotoxicity against human BJ cells assessed as growth inhibition after 72 hrs by Cell-Titer Glo assay; format: cell-based
In short: (§1)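 Human cell lines (Raji Burkitt's lymphoma, BJ immortalized foreskin fibroblast, HEK293 embryonic kidney, HepG2) exposed 72 h to a 10-point threefold dilution series by pin transfer, lowest final 0.5 nM, final DMSO 0.2%; proliferation run in triplicate, EC50 derived.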

[2] = Kinetic solubility in PBS buffer at pH 7.4 after 18 hrs by UV-spectroscopic analysis; format: physicochemical; settings: for solubility kinetic at 18 h: PBS buffer, pH 7.4, read-out: Kinetic_solubility
HEK293 = test: Cytotoxicity against HEK293 cells assessed as growth inhibition after 72 hrs by Cell-Titer Glo assay; format: cell-based; settings: Homo sapiens, HEK293, 72 h; in short: as §1
Raji = test: Cytotoxicity against human Raji cells assessed as growth inhibition after 72 hrs by Cell-Titer Glo assay; format: cell-based; in short: as §1
HepG2 = test: Cytotoxicity against human HepG2 cells assessed as growth inhibition after 72 hrs by Cell-Titer Glo assay; format: cell-based; settings: HepG2, 72 h; in short: as §1
[3] = Permeability of the compound by PAMPA; format: ADME; settings: for Papp: read-out: permeability
In short: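 Passive permeability by parallel artificial membrane assay (pION implementation), measured against PBS pH 7.4 sink buffer.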

[4] = tested on: Trypanosoma brucei brucei; test: Antitrypanosomal activity against Trypanosoma brucei brucei assessed as parasite growth inhibition; format: functional, organism-based
[5] = tested on: Trypanosoma brucei rhodesiense; test: Antitrypanosomal activity against wild type Trypanosoma brucei rhodesiense STIB900 assessed as parasite growth inhibition after 48 hrs by Cell-Titer Glo assay; format: functional, organism-based; settings: STIB900, 48 h
In short: (§2)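 Parasites exposed to a 10-point threefold dilution series added by pin transfer, lowest final concentration 0.5 nM, final DMSO 0.2%; EC50 from the series, mean of two experiments.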

[6] = Half life in mouse liver microsomes; format: ADME, Microsome
[7] = Half life in human liver microsomes; format: ADME, Microsome
[8] = tested on: Trypanosoma brucei gambiense; test: Antitrypanosomal activity against Trypanosoma brucei gambiense STIB930 assessed as parasite growth inhibition after 48 hrs by Cell-Titer Glo assay; format: functional, organism-based; settings: STIB930, 48 h; in short: as §2

EC50 [1] [nM] | solubility kinetic at 18 h [2] [µM] | Papp [3] [×10⁻⁶ cm/s] | EC50 [4] [nM] | EC50 [5] [nM] | half-life [6] [min] | half-life [7] [min] | EC50 [8] [nM] | Kinetic_solubility ([2]; buffer, pH 7.4, 18 h, BLD = below limit of detection) | permeability [3] [×10⁻⁶ cm/s] | Structure (SMILES) | EC50 (BJ) [µM] | EC50 (HEK293) [µM] | EC50 (Raji) [µM] | EC50 (HepG2) [µM]
25000 | 0.52 (≈ 0.19 µg/mL) | 677 |  |  |  |  |  |  |  | O=C(Nc1cccc(-c2nc3ccccc3s2)c1)c1cccnc1Cl | > 25 | > 25 | > 25 | > 25
120 | 0.34 (≈ 0.135 µg/mL) | 121 |  |  |  |  |  |  |  | COc1ccc(-c2nc3ccccc3s2)cc1NC(=O)c1cnccc1Cl | > 25 | > 25 | 13 | > 25
 |  |  | 27 |  |  |  |  |  |  | Cc1ccc(-c2nc3ccccc3s2)cc1NC(=O)c1cc([N+](=O)[O-])c(N2CCNCC2)cc1Cl |  |  |  | 
18000 | 0.94 (≈ 0.35 µg/mL) | 133 |  |  |  |  |  |  |  | O=C(Nc1cccc(-c2nc3ccccc3s2)c1)c1cnc(Cl)s1 | > 25 | > 25 | > 25 | > 25
58 | 0.14 (≈ 0.0532 µg/mL) | 791 |  | 55 | 34.8 | 222 | 58 |  |  | Cc1ccc(-c2nc3ccccc3s2)cc1NC(=O)c1cnccc1Cl | > 25 | > 25 | > 25 | > 25
11000 | 0.35 (≈ 0.14 µg/mL) | 104 |  |  |  |  |  |  |  | O=C(Nc1cccc(-c2nc3ccccc3s2)c1)c1ccc(Cl)nc1Cl | > 25 | > 25 | > 25 | > 25
120 | 1 (≈ 0.303 µg/mL) | 660 |  |  |  |  |  |  |  | O=C(CCl)Nc1cccc(-c2nc3ccccc3s2)c1 | 8.5 | 10 | 1.7 | 16
> 33000 |  | 891 |  |  |  |  |  | BLD |  | CC(C)(CCl)C(=O)Nc1cccc(-c2nc3ccccc3s2)c1 | > 25 | > 25 | > 25 | > 25
> 33000 | 56 (≈ 18.2 µg/mL) |  |  |  |  |  |  |  | 2080 | CN(C)CCC(=O)Nc1cccc(-c2nc3ccccc3s2)c1 | > 25 | > 25 | > 25 | 21
> 33000 | 0.42 (≈ 0.124 µg/mL) | 987 |  |  |  |  |  |  |  | C=C(C)C(=O)Nc1cccc(-c2nc3ccccc3s2)c1 | > 25 | > 25 | > 25 | > 25
440 | 0.13 (≈ 0.0478 µg/mL) | 258 |  |  |  |  |  |  |  | O=C(Nc1cc(-c2nc3ccccc3o2)ccc1F)c1cnccc1Cl | > 25 | > 25 | > 25 | > 25
180 | 0.51 (≈ 0.186 µg/mL) | 646 |  | 120 |  |  | 170 |  |  | Cc1ccc(-c2nc3ccccc3o2)cc1NC(=O)c1cnccc1Cl | > 25 | > 25 | > 25 | > 25
> 33000 | 0.11 (≈ 0.0324 µg/mL) |  |  |  |  |  |  |  | 1640 | C/C=C/C(=O)Nc1cccc(-c2nc3ccccc3s2)c1 | > 25 | > 25 | > 25 | > 25
120 | 0.67 (≈ 0.246 µg/mL) | 305 |  | 50 |  |  | 120 |  |  | O=C(Nc1ccc(F)c(-c2nc3ccccc3o2)c1)c1cnccc1Cl | > 25 | > 25 | > 25 | > 25
180 | 0.18 (≈ 0.0691 µg/mL) | 306 |  |  |  |  |  |  |  | O=C(Nc1cc(-c2nc3ccccc3s2)ccc1F)c1cnccc1Cl | > 25 | > 25 | > 25 | > 25
20000 | 0.74 (≈ 0.271 µg/mL) | 478 |  |  |  |  |  |  |  | O=C(Nc1cccc(-c2nc3ccccc3s2)c1)c1ccnc(Cl)c1 | > 25 | > 25 | > 25 | > 25
> 33000 | 0.18 (≈ 0.0505 µg/mL) | 797 |  |  |  |  |  |  |  | C=CC(=O)Nc1cccc(-c2nc3ccccc3s2)c1 | > 25 | > 25 | > 25 | > 25
920 | 3 (≈ 0.933 µg/mL) | 536 |  |  |  |  |  |  |  | O=C(Nc1ccc(Cl)cc1)c1cc([N+](=O)[O-])ccc1Cl | > 25 | > 25 | > 25 | > 25
300 | 0.32 (≈ 0.117 µg/mL) | 732 |  | 62 |  |  | 61 |  |  | O=C(Nc1cccc(-c2nc3ccccc3s2)c1)c1cnccc1Cl | > 25 | > 25 | 12 | > 25
120 | 0.08 (≈ 0.0307 µg/mL) | 21 |  | 18 | > 240 | > 240 | 38 |  |  | O=C(Nc1ccc(F)c(-c2nc3ccccc3s2)c1)c1cnccc1Cl | > 25 | > 25 | > 25 | > 25
1200 | 0.83 (≈ 0.263 µg/mL) | 769 |  |  |  |  |  |  |  | CC(Cl)C(=O)Nc1cccc(-c2nc3ccccc3s2)c1 (stereo not drawn) | > 25 | > 25 | > 25 | > 25
> 33000 | 56 (≈ 18.2 µg/mL) | 4 |  |  |  |  |  |  |  | O=C(O)/C=C/C(=O)Nc1cccc(-c2nc3ccccc3s2)c1 | > 25 | > 25 | > 25 | > 25
24000 | 0.32 (≈ 0.117 µg/mL) | 563 |  |  |  |  |  |  |  | O=C(Nc1cccc(-c2nc3ccccc3s2)c1)c1ccncc1Cl | > 25 | > 25 | > 25 | > 25
200 | 1.68 (≈ 0.638 µg/mL) | 391 |  |  |  |  |  |  |  | COc1ccc(-c2nc3ccccc3o2)cc1NC(=O)c1cnccc1Cl | > 25 | > 25 | > 25 | > 25
13000 | 0.45 (≈ 0.185 µg/mL) | 42 |  |  |  |  |  |  |  | O=C(Nc1cccc(-c2nc3ccccc3s2)c1)c1cc([N+](=O)[O-])cnc1Cl | > 25 | > 25 | 8.4 | > 25
